Measurements gathered from unrelated publications.
Each line is one published result; the experiments were not run side by side.
FGFR1: Fibroblast growth factor receptor 1 (FGFR1, Homo sapiens, UniProt P11362)
FGFR1 V561M: Fibroblast growth factor receptor 1 (FGFR1, Homo sapiens, UniProt P11362, V561M)

COc1cc2ncnc(Nc3ccc(Oc4ccccc4)cc3C)c2cc1OC — inhibition (FGFR1; enzyme activity, inhibitor; 1 µM): 5%
CSc1cccnc1N1CCN(Cc2nc3ccccc3[nH]2)CC1 — remaining binding (FGFR1; cell-free assay, competition with immobilised ligand; 1 µM): 100%
COc1ccc(/C=C/C(=O)c2ccc(NC3=C(Cl)C(=O)c4ccccc4C3=O)cc2)cc1O — inhibition (FGFR1; enzyme activity, inhibitor, ADP detection; 1 µM): > 70%
Nc1ncnc2occ(-c3ccc(NC(=O)Nc4cc(C(F)(F)F)ccc4F)cc3)c12 — remaining signal (FGFR1; cell-free assay; 20 µM): 0.15%
Cc1noc([C@H]2C[C@@H](c3ccc(C(F)(F)F)cc3)CN(C(=O)N3CCS(=O)(=O)C3)C2)n1 — remaining binding (FGFR1; cell-free assay, competition with immobilised ligand; 1 µM): 100%
COc1cc2ncnc(Nc3ccc(F)c(Cl)c3)c2cc1OCCCN1CCOCC1 — remaining signal (FGFR1; cell-free assay; 0.5 µM): 96.4%
Cc1ccc(C(=O)NCc2ccsc2)cc1C#Cc1cn(C(C)C)c2ncnc(N)c12 — activity vs control (FGFR1; enzyme activity, inhibitor; 1 µM): 33%
CS(=O)(=O)c1cc(C2(NC(=O)c3cncc4c3cnn4-c3ccc(F)cc3)CC2)ccn1 — remaining binding (FGFR1; cell-free assay, competition with immobilised ligand; 1 µM): 95%
Cc1cc(NC(=O)c2cccc3cc(-c4cccc5[nH]nc(N)c45)ccc23)ccc1F — activity vs control (FGFR1; enzyme activity, inhibitor; 0.1 µM): 95%
Oc1cccc(-c2nc(N3CCOCC3)c3oc4ncccc4c3n2)c1 — remaining signal (FGFR1; cell-free assay; 0.5 µM): 91.7%
C/C=C/C(=O)Nc1ccc(-n2nc3c(=O)[nH]nc(N)c3c2-c2oc3ccc(C)cc3c2C)cc1 — inhibition (FGFR1; enzyme activity, inhibitor, ELISA; 10 nM): 20.2%
CNCc1ccccc1-c1csc([C@@H](C)Nc2nc(C)nc3cc(OC)c(OC)cc23)c1 — remaining binding (FGFR1; cell-free assay, competition with immobilised ligand; 1 µM): 100%
Cc1ccc(C(=O)Nc2ccc(CN3CCN(C)CC3)c(C(F)(F)F)c2)cc1C#Cc1cnc2cccnn12 — remaining signal (FGFR1; cell-free assay; 23.5 nM): 4.8%
CSc1nc(C)c(-c2ccnc(Nc3ccc(N4CCOCC4)cc3)c2)[nH]1 — inhibition (FGFR1; cell-free assay, inhibitor; 10 µM): 26.2%
CCOC(=O)c1c(C)[nH]c(/C=C2\C(=O)Nc3ccccc32)c1C — remaining signal (FGFR1; cell-free assay; 0.5 µM): 78.6%
O=S(=O)(NC1CCC(c2cc(F)ccc2F)(S(=O)(=O)c2ccc(Cl)cc2)CC1)C(F)(F)F (stereo not drawn) — remaining binding (FGFR1; cell-free assay, competition with immobilised ligand; 1 µM): 100%
O=C1Nc2ccc(Cl)cc2C1=Cc1cc(Cl)c(O)c(Cl)c1 — remaining signal (FGFR1; cell-free assay; 0.5 µM): 90.8%
C=CC(=O)Nc1cccc(-n2nc3c(=O)[nH]nc(N)c3c2-c2oc3ccc(C)cc3c2C)c1 — inhibition (FGFR1; enzyme activity, inhibitor, ELISA; 10 nM): 10.6%
O=C1NC(=O)c2cc(Nc3ccc(F)cc3)c(Nc3ccc(F)cc3)cc21 — remaining signal (FGFR1; cell-free assay; 0.5 µM): 92.1%
C[C@@H]1CN(c2cc(-c3n[nH]c4ccc(OC5(C)CC5)cc34)ncn2)C[C@H](C)O1 — remaining binding (FGFR1; cell-free assay, competition with immobilised ligand; 0.1 µM): 100%
C=CC(=O)Nc1cc(Nc2nccc(Nc3cc(Cl)c(F)cc3C(C)(C)O)n2)c(OC)cc1N1CC[C@@H](N(C)C)C1 — inhibition (FGFR1; enzyme activity, inhibitor; 1 µM): 3%
CNc1cccc2cc(C(=O)Nc3ccc(C(=O)O)cc3)c(=O)[nH]c12 — inhibition (FGFR1; enzyme activity, inhibitor; 10 µM): 9.9%
CCC(=O)N[C@@H]1CC[C@H](C(=O)N(C)c2ccc(-c3nc4ccccc4o3)cc2)C1 — remaining binding (FGFR1; cell-free assay, competition with immobilised ligand; 1 µM): 87%
CC/C(=N\NC(=O)NCc1cccc(O)c1)c1ccc(O)c(C)c1O — inhibition (FGFR1 V561M; enzyme activity, inhibitor; 0.1 µM): 10.8%
CN(c1ccnc(CNc2nc(Nc3ccc4c(c3)CC(=O)N4)ncc2C(F)(F)F)n1)S(C)(=O)=O — remaining binding (FGFR1; cell-free assay, competition with immobilised ligand; 1 µM): 82%
C[C@@H]1CCN(C(=O)CC#N)C[C@@H]1N(C)c1ncnc2[nH]ccc12 — remaining signal (FGFR1; cell-free assay; 0.5 µM): 101%
CNC(=O)c1cc(Oc2ccc(NC(=O)Nc3ccc(Cl)c(C(F)(F)F)c3)cc2)ccn1 — inhibition (FGFR1 V561M; cell-free assay; 0.3 µM): 26%
